Data as given in ChEMBL document CHEMBL1155539, “Discovery of 4-[1-[([1-[4-(trifluoromethyl)benzyl]-1H-indol-7-yl]carbonyl)amino]cyclopropyl]benzoic acid (MF-766), a highly potent and selective EP4 antagonist for treating inflammatory pain” (Bioorg Med Chem Lett, 2010).

Assays:
[1] = biological target: T1, Prostaglandin D2 receptor 2 (Homo sapiens, UniProt Q9Y5Y4); assay: Displacement of [3H]PGD2 from human Prostanoid DP2 receptor expressed in HEK293-EBNA cells after 60 mins by scintillation counting; type: cell-based
T1 sequence (Q9Y5Y4 whole entry): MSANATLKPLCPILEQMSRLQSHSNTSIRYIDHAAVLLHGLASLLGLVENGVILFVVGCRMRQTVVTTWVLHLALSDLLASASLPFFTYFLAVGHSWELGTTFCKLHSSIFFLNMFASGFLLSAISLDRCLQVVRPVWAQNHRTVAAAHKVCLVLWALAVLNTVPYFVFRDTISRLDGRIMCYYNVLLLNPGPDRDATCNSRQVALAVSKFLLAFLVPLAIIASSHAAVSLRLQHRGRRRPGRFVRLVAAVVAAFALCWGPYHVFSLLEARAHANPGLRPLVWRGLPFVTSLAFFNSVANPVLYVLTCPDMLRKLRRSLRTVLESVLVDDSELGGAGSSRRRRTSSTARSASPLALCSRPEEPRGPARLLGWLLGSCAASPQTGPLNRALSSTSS

Prostacyclin receptor = Prostacyclin receptor (Homo sapiens, UniProt P43119); assay: Displacement of [3H]iloprost from human prostanoid IP receptor expressed in HEK293-EBNA cells after 60 mins by scintillation counting; type: cell-based
Chain of Prostacyclin receptor (P43119 whole entry): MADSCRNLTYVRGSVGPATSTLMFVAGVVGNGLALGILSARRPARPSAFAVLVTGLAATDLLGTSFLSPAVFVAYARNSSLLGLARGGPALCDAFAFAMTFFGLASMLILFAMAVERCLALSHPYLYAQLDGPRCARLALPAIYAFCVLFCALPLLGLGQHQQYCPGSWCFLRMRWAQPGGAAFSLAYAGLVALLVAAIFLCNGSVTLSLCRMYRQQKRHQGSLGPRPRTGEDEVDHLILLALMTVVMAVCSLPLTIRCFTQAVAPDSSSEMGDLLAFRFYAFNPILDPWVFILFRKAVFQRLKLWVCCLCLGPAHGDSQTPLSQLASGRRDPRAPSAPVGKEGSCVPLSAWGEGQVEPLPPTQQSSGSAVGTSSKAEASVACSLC

Thromboxane A2 receptor = biological target: T2, Thromboxane A2 receptor (Homo sapiens, UniProt P21731); assay: Displacement of [3H]SQ-29548 from human prostanoid TP receptor expressed in HEK293-EBNA cells after 60 mins by scintillation counting; type: cell-based
T2 sequence (P21731 whole entry): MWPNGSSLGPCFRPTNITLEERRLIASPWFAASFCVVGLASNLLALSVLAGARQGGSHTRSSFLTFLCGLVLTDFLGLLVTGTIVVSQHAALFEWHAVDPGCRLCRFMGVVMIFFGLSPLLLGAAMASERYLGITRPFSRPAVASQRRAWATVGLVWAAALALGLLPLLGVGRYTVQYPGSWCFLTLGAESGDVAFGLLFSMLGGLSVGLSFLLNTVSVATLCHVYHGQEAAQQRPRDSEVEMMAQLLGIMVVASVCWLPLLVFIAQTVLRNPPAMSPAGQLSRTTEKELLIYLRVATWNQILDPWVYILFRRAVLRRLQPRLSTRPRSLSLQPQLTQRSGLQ

[2] = biological target: Prostaglandin F2-alpha receptor (Homo sapiens, UniProt P43088); assay: Displacement of [3H]PGF2alpha from human prostanoid FP receptor expressed in HEK293-EBNA cells after 60 mins by scintillation counting; type: cell-based
Chain of Prostaglandin F2-alpha receptor (P43088 whole entry): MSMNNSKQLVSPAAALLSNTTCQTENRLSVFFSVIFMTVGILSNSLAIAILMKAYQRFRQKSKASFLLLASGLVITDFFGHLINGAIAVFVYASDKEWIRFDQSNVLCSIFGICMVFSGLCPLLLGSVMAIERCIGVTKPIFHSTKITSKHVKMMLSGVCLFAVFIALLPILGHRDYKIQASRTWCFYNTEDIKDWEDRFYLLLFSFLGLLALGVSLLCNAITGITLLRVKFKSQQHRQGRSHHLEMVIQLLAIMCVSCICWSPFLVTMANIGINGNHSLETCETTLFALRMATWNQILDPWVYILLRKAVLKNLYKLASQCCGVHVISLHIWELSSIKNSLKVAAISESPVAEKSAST

[3] = biological target: T3, Prostaglandin E2 receptor EP4 subtype (Homo sapiens, UniProt P35408); assay: Antagonist activity at human prostanoid EP4 receptor expressed in HEK293 cells assessed as inhibition of PGE2-induced cAMP accumulation by scintillation proximity assay; type: functional, cell-based
T3 sequence (P35408 whole entry): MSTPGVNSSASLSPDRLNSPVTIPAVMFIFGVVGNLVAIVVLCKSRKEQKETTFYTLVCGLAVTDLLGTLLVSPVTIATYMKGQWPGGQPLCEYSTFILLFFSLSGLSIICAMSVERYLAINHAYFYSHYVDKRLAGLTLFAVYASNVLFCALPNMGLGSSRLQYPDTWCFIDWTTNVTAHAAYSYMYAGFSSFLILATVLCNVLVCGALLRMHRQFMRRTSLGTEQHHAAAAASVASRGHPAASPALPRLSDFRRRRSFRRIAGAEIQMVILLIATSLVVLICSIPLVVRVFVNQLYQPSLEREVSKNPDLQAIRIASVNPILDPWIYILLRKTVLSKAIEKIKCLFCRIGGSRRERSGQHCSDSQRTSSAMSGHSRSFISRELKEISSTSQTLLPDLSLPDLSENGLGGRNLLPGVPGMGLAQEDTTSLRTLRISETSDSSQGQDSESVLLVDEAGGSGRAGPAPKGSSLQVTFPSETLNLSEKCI
In short: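 Read-out was inhibition of PGE2-induced cAMP accumulation at EP4. Values are means from at least two independent experiments.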

[4] = biological target: T3, Prostaglandin E2 receptor EP4 subtype; assay: Displacement of [3H]PGE2 from human prostanoid EP4 receptor expressed in HEK293-EBNA cells after 60 mins by scintillation counting; type: cell-based
[5] = biological target: T4, Prostaglandin D2 receptor (Homo sapiens, UniProt Q13258); assay: Displacement of [3H]PGD2 from human Prostanoid DP1 receptor expressed in HEK293-EBNA cells after 60 mins by scintillation counting; type: cell-based
T4 sequence (Q13258 whole entry): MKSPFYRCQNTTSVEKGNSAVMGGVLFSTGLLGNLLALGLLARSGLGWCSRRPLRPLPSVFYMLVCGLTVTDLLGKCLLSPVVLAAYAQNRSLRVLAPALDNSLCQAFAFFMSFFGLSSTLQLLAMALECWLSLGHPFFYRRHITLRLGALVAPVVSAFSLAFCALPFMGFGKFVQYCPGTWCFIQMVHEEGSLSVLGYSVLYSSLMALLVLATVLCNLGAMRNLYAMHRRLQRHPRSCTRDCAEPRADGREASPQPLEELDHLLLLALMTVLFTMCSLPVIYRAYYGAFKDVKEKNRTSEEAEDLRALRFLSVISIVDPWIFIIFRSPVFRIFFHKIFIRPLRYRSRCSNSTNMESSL

[6] = biological target: T5, Prostaglandin E2 receptor EP1 subtype (Homo sapiens, UniProt P34995); assay: Displacement of [3H]PGE2 from human prostanoid EP1 receptor expressed in HEK293-EBNA cells after 60 mins by scintillation counting; type: cell-based
T5 sequence (P34995 whole entry): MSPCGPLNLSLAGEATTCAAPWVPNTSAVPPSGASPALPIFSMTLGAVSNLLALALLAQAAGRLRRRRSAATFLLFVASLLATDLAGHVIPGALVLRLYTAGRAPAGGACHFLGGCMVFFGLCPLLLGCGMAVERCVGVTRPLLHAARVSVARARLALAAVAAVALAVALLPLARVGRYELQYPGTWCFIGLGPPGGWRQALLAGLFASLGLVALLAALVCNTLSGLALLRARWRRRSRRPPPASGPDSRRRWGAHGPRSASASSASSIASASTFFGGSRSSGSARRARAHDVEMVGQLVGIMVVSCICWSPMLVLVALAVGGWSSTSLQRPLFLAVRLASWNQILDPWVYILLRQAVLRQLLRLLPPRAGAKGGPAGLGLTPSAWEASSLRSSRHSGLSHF

[7] = biological target: Prostaglandin E2 receptor EP2 subtype (Homo sapiens, UniProt P43116); assay: Displacement of [3H]PGE2 from human prostanoid EP2 receptor expressed in HEK293-EBNA cells after 60 mins by scintillation counting; type: cell-based
Chain of Prostaglandin E2 receptor EP2 subtype (P43116 whole entry): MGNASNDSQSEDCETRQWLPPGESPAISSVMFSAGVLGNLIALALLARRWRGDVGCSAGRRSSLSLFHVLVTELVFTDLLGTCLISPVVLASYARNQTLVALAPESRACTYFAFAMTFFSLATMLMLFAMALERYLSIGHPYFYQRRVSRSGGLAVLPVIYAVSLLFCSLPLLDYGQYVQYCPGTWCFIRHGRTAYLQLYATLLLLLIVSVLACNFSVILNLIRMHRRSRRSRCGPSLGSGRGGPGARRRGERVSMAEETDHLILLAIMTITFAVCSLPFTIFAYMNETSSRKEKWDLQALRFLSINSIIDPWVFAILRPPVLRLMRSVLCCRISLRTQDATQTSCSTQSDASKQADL

[8] = biological target: T6, Prostaglandin E2 receptor EP3 subtype (Homo sapiens, UniProt P43115); assay: Displacement of [3H]PGE2 from human prostanoid EP3 receptor expressed in HEK293-EBNA cells after 60 mins by scintillation counting; type: cell-based
T6 sequence (P43115 whole entry): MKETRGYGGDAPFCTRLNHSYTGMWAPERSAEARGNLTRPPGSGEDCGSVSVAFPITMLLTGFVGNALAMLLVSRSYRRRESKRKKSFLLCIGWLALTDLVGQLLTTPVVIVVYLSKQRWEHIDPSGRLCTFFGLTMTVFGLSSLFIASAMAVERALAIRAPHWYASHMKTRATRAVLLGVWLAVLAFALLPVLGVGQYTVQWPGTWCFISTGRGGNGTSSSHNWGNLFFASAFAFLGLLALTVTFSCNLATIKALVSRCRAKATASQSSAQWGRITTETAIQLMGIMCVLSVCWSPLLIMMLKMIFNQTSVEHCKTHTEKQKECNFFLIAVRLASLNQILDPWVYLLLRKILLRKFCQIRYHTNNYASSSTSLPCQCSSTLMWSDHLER

Rattus norvegicus = assay: Antiinflammatory activity in rat assessed as inhibition of complete Freund's adjuvant-induced paw swelling administered daily once 9 days after adjuvant challenge measured on day 18; type: functional
In short: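 Rat adjuvant-induced arthritis model with daily dosing in mg/kg/day. Dose groups were 0, 0.001, 0.01, 0.1 and 1 mg/kg, plus a non-AIA control group. Primary and secondary paw swelling were scored as % inhibition relative to vehicle-treated arthritic rats, and ED50 was estimated from the dose–response.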

Row | Compound | Ki [1] [nM] | Ki (Prostacyclin receptor) [nM] | Ki (Thromboxane A2 receptor) [nM] | Ki [2] [nM] | IC50 [3] [nM] | Ki [4] [nM] | Ki [5] [nM] | Ki [6] [nM] | Ki [7] [nM] | Ki [8] [nM] | ED50 (Rattus norvegicus) [mg/kg/day] | ED80 (Rattus norvegicus) [mg/kg]
1 | C[C@H](NC(=O)c1cccc2ccn(Cc3cc(Cl)cc(OC(F)(F)F)c3)c12)c1ccc(C(=O)O)cc1 | ≥ 260 | ≥ 260 | ≥ 260 | ≥ 260 | 1.4 | 0.38 | 49 | ≥ 260 | ≥ 260 | ≥ 260 |  | 
2 | C[C@H](NC(=O)c1cc(Cl)cc2ccn(Cc3ccc(C(F)(F)F)cc3)c12)c1ccc(C(=O)O)cc1 | ≥ 100 | ≥ 100 | ≥ 100 | ≥ 100 | 1.12 | 0.44 | 209 | ≥ 100 | ≥ 100 | ≥ 100 |  | 
3 | CS(=O)(=O)c1ccc(C2=C(c3ccccc3)C(=O)OC2)cc1 [ROFECOXIB] |  |  |  |  |  |  |  |  |  |  | 0.7 | 
4 | C[C@H](NC(=O)c1cccc2ccn(Cc3cccc(Cl)c3)c12)c1ccc(C(=O)O)cc1 | ≥ 2500 | ≥ 2500 | ≥ 2500 | ≥ 2500 | 5.9 | 2.7 | 16 | ≥ 2500 | ≥ 2500 | ≥ 2500 |  | 
5 | O=C(O)c1ccc(C2(NC(=O)c3cc(Cl)cc4ccn(Cc5ccc(C(F)(F)F)cc5)c34)CC2)cc1 | ≥ 1290 | ≥ 1290 | ≥ 1290 | ≥ 1290 | 1.26 | 0.31 | 561 | ≥ 1290 | ≥ 1290 | ≥ 1290 |  | 
6 | C[C@H](NC(=O)c1cc(Cl)ccc1Oc1ccc(F)cc1)c1ccc(C(=O)O)cc1 |  |  |  |  |  |  |  |  |  |  |  | 11.5
7 | Cc1cc2cccc(C(=O)N[C@@H](C)c3ccc(C(=O)O)cc3)c2n1Cc1cccc(Cl)c1 |  |  |  |  |  | 56 | 450 |  |  |  |  | 
8 | C[C@H](NC(=O)c1cccc2ccn(Cc3ccc(C(F)(F)F)cc3)c12)c1ccc(C(=O)O)cc1 | ≥ 580 | ≥ 580 | ≥ 580 | ≥ 580 | 2.7 | 0.62 | 1390 | ≥ 580 | ≥ 580 | ≥ 580 |  | 
9 | C[C@H](NC(=O)c1cc(F)cc2ccn(Cc3cccc(Cl)c3)c12)c1ccc(C(=O)O)cc1 | ≥ 504 | ≥ 504 | ≥ 504 | ≥ 504 | 3.3 | 2.4 | 404 | ≥ 504 | ≥ 504 | ≥ 504 |  | 
10 | C[C@H](NC(=O)c1cccc2ccn(Cc3cccc(C(F)(F)F)c3)c12)c1ccc(C(=O)O)cc1 | ≥ 785 | ≥ 785 | ≥ 785 | ≥ 785 | 11.8 | 4.8 | 885 | ≥ 785 | ≥ 785 | ≥ 785 |  | 
11 | C[C@H](NC(=O)c1cccc2c(Cl)cn(Cc3cccc(Cl)c3)c12)c1ccc(C(=O)O)cc1 | ≥ 930 | ≥ 930 | ≥ 930 | ≥ 930 |  | 20.1 | 14 | ≥ 930 | ≥ 930 | ≥ 930 |  | 
12 | C[C@H](NC(=O)c1cc(Cl)cc2ccn(Cc3cccc(Cl)c3)c12)c1ccc(C(=O)O)cc1 | ≥ 110 | ≥ 110 | ≥ 110 | ≥ 110 | 1.5 | 0.81 | 63 | ≥ 110 | ≥ 110 | ≥ 110 |  | 
13 | Cc1cn(Cc2cccc(Cl)c2)c2c(C(=O)N[C@@H](C)c3ccc(C(=O)O)cc3)cccc12 |  |  |  |  |  | 39.5 | 1200 |  |  |  |  | 
